The nature of experiment [1]: inhibitors of TNFa-induced NFkB p65 translocation, primary screen, imaging, HUVEC, MLSMR starter and 10KST1 sets (AID 438;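 active = inhibition above 20% together with a positive visual image hit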;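 note: compound added about 3h40 before a 20 min TNFalpha stimulation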;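 for inhibition: signal is the nuclear over cytoplasmic p65 intensity ratio per well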). The conditions noted are these: HUVEC TNFa-induced p65 nuclear translocation; cell count: measured here: nuclei count (cytotoxicity indicator), at 2.08 µM; inhibition: at 2 µM, stronger effect = higher value, 0% TNFa-plus-vehicle, 100% no-TNFa wells.
Experiment [2] in a line: inhibitors of mutant huntingtin aggregation, primary screen, imaging, exon1htt(103Q)mCFP cells, high-content imaging (AID 483;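 active = visual image review flags a hit and inhibition of aggregation exceeds 20%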;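 note: compound exposure lasted 3 days before fixation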;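 for nuclei count: percent of the per-plate median nuclei count of sample wells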). Particulars: exon1htt(103Q)mCFP cell line, aggregate imaging, at 2 µM; inhibition of aggregation: stronger effect = higher value; nuclei count: measured here: cell count, toxicity.
The nature of experiment [3]: inhibitors of E-selectin induction by TNFa, primary screen, imaging, HUVEC, immunofluorescence, MLSMR starter and 10KST1 sets (AID 487;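 active = visually confirmed hit in the image check and inhibition above 20%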;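 for inhibition: signal is fraction of cell area covered by stained E-selectin grains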;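 for nuclei count: 100% = median nuclei count of all wells on the same plate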). The conditions noted are these: HUVEC TNFalpha-induced E-selectin immunofluorescence imaging, at 2 µM; inhibition: stronger effect = higher value; nuclei count: measured here: cell number, toxicity.
For experiment [4], the target named is Voltage-gated potassium channel subunit beta-2 (Rattus norvegicus) (UniProt P62483). The experiment can be described thus: KvBeta enzyme negative modulators, primary screen, biochemical, NADPH fluorescence (AID 622;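 active = fluorescence slope higher than the sample average by over 3 SD, cut at about -0.22 in these data, passing the limit was not always enough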;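 note: slope of raw intensity against log time taken from 70 to 1610 s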). The conditions noted are these: recombinant KvBeta, 4-cyanobenzaldehyde reduction, at 10 µM, stronger effect = higher value.
Voltage-gated potassium channel subunit beta-2 (Rattus norvegicus), sequence (P62483 whole entry, looked up): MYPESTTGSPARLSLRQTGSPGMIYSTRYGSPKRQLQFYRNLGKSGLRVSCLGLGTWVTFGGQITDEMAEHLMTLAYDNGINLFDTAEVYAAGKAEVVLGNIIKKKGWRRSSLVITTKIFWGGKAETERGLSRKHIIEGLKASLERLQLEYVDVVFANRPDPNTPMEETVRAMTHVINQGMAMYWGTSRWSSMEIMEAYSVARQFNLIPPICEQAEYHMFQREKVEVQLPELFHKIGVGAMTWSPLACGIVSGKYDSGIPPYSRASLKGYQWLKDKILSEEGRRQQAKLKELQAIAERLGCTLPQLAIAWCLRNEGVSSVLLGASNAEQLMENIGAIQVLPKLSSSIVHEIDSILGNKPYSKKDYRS
Experiment [5] has the same target. Nature of the experiment: KvBeta positive modulators, primary screen, biochemical, NADPH fluorescence (AID 623;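 active = NADPH fluorescence slope more negative than the mean of all samples by about 3 SD, 99.7% confidence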;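 note: fluorescence intensity change per second fitted from 20 to 320 s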). Particulars: Recombinant KvBeta, NADPH fluorescence decrease slope, 10 min; at 10 µM; stronger effect = lower value.
The target of experiment [6] is Muscarinic acetylcholine receptor M4 (Homo sapiens) (UniProt P08173). Nature of the experiment: compounds altering M4/GIRK thallium flux, either direction, primary screen, M4 allosteric agonist project, cell-based, HEK293 M4/GIRK, BTC-AM (AID 625;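 active = fluorescence slope after compound addition differing from the mean of all tested samples at 99.7% confidence, mostly higher but some lower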;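 note: thallium influx through GIRK channels coupled to M4 in HEK293 cells with BTC-AM dye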). Particulars: at 10 µM, actives lie on both sides. The procedure, abridged:
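Material: M4/GIRK1/GIRK2 stable HEK293 cell line. Medium: pH 7.3 thallium assay buffer. Dosing: single compound concentration, 10 µM final. Schedule: 1 h dye loading, 2 min kinetic read. Measured by: kinetic fluorescence with BTC-AM dye. Read-out: post-addition slope, 15–24 s, of baseline-normalized fluorescence. Benchmarks: carbachol and DMSO controls.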

Experiment [7] can be described thus: inhibitors of Sendai virus-induced IRF3 signaling, primary screen, TLR/RLR signaling modifier project, cell-based, Sendai virus stimulus, luciferase, 10K MLSCN set (AID 602276;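 active = inhibition at or above 50% at 10 µM; inactive = inhibition below 50%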;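 note: firefly luciferase from ISG56 promoter only with Renilla not read in this screen; 0% = Sendai virus plus DMSO and 100% = medium plus DMSO without virus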). Particulars: HEK293 RL24 IRF3 luciferase reporter, at 10 µM, stronger effect = higher value. A general note: A reporter such as luciferase makes a cellular process visible.
A short description of experiment [8]: inhibitors of poly I:C-induced TLR3 signaling, primary screen, cell-based, poly I:C stimulus, luciferase, 10K MLSCN set (AID 602277). Particulars: HEK293-TLR3 RL24 IRF3 luciferase reporter, at 10 µM, stronger effect = higher value.

The source made the active and inactive calls.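 Rule for the calls, unless noted: active = inhibition of the reporter signal at or above 50%; inactive = inhibition below 50%.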

The term inhibition denotes the change of the read-out against control, counted positive when it falls.

Muscarinic acetylcholine receptor M4 (Homo sapiens), sequence (P08173 whole entry, looked up): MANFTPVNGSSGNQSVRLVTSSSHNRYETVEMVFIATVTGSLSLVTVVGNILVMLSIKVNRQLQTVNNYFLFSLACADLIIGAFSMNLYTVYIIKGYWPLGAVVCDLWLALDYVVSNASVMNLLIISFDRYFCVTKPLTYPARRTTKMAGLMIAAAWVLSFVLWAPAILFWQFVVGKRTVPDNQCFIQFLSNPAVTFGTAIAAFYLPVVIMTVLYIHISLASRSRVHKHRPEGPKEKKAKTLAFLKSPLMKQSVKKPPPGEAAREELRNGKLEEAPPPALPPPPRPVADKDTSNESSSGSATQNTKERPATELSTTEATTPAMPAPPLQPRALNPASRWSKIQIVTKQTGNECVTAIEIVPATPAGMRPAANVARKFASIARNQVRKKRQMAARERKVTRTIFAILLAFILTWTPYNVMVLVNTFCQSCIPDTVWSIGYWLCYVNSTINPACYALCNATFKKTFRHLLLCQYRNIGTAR

On to `NC(=O)C1CCN(CC(=O)N2c3ccccc3CCc3ccccc32)CC1`, for which the cell count in experiment [1] worked out at 409. For the same compound, the inhibition is -16.8% (inactive) in experiment [1], -20.9% (inactive) in experiment [3], 15.6% (inactive) in experiment [7] and 23.9% (inactive) in experiment [8]. Besides, the inhibition of aggregation in experiment [2] was -2.8% (inactive). For the same compound, the nuclei count in experiment [2] worked out at 107%; in experiment [3], 154%. Moreover, the fluorescence slope is -0.587 (inactive) in experiment [4] and 0.00441 (inactive) in experiment [6]. For the same compound, in experiment [5], the NADPH fluorescence slope was -5.7e-05 (inactive).

Consider `COc1ccccc1NC(=O)N1CCN(c2cccc(C(F)(F)F)c2)CC1`, for which the cell count in experiment [1] stood at 380. The inhibition in experiment [1] was 4.7% (inactive); in experiment [3] it was -103% (inactive); in experiment [7], -10.2% (inactive); in experiment [8], -42% (inactive). Further, the inhibition of aggregation in experiment [2] was 12.5% (inactive). In addition, the nuclei count in experiment [2] amounted to 107%; in experiment [3], 118%. For the same compound, the fluorescence slope in experiment [4] is -0.27 (inactive); in experiment [6] it was 0.00535 (inactive). Also, the NADPH fluorescence slope in experiment [5] was -2.7e-05 (inactive).

As for `COC(=O)c1[nH]c2cc(OC)ccc2c1NC(=O)CCN1CCCCC1`, the cell count in experiment [1] came to 290. Moreover, the inhibition in experiment [1] was 10.8% (inactive); in experiment [3] it was -82.1% (inactive); in experiment [7], -3.43% (inactive); in experiment [8], 3.78% (inactive). Besides, the inhibition of aggregation in experiment [2] is -12.7% (inactive). The nuclei count in experiment [2] was found to be 70.3%; in experiment [3] it was 164%. The figures for the fluorescence slope in experiment [4] and in experiment [6] were -0.55 (inactive) and 0.0032 (inactive), respectively. Moreover, the NADPH fluorescence slope in experiment [5] is -5.4e-05 (inactive).

Turning to `Cc1ccc(/C(O)=C2\C(=O)C(=O)N(CCCN(C)C)C2c2ccccn2)cc1` (stereo not drawn), the cell count in experiment [1] came to 536. For the same compound, the inhibition in experiment [1] is 0.9% (inactive); in experiment [3] it was -53.4% (inactive); in experiment [7] it was 16.3% (inactive); in experiment [8], 8.71% (inactive). The inhibition of aggregation in experiment [2] was -3.7% (inactive). Also, the nuclei count in experiment [2] stood at 98.9%; in experiment [3], 132%. In addition, the results for the fluorescence slope in experiment [4] and in experiment [6] were -0.514 (inactive) and 0.00375 (inactive), respectively. Besides, the NADPH fluorescence slope in experiment [5] was -0.000162 (inactive).

With `O=S(=O)(NCCCCCNS(=O)(=O)c1ccccc1)c1ccccc1`, the cell count in experiment [1] was 468. Further, the inhibition in experiment [1] was 4.3% (inactive); in experiment [3] it was -56.2% (inactive); in experiment [7] it was 20.2% (inactive); in experiment [8], 22.6% (inactive). In addition, the inhibition of aggregation in experiment [2] is -5% (inactive). For the same compound, the values for the nuclei count in experiment [2] and in experiment [3] were 104% and 142%, respectively. Also, the fluorescence slope is -0.547 (inactive) in experiment [4] and 0.00488 (inactive) in experiment [6]. The NADPH fluorescence slope in experiment [5] was -3.3e-05 (inactive).

As to `CC(=O)c1c(NCCc2ccccc2)cc(C)oc1=O`, the cell count in experiment [1] is 577. The inhibition in experiment [1] is 8.2% (inactive); in experiment [3] it was -32.4% (inactive); in experiment [7], -1.27% (inactive); in experiment [8] it was 11% (inactive). Also, the inhibition of aggregation in experiment [2] was 8.3% (inactive). Further, the nuclei count was 104% in experiment [2] and 106% in experiment [3]. For the same compound, the fluorescence slope in experiment [4] is -0.259 (inactive); in experiment [6], 0.00739 (inactive). In experiment [5], the NADPH fluorescence slope is -2.2e-05 (inactive).

`O=C(COC(=O)c1ccc(Br)o1)Nc1ccc(S(=O)(=O)N2CCCC2)cc1`: the cell count in experiment [1] is 619. Besides, the inhibition is -3.6% (inactive) in experiment [1], -150% (inactive) in experiment [3], 12.4% (inactive) in experiment [7] and 11.3% (inactive) in experiment [8]. Moreover, in experiment [2], the inhibition of aggregation was -10.1% (inactive). Also, the nuclei count in experiment [2] amounted to 117%; in experiment [3], 130%. Also, the fluorescence slope in experiment [4] was -0.208 (inactive); in experiment [6], 0.00525 (inactive). Moreover, in experiment [5], the NADPH fluorescence slope is -2e-05 (inactive).

Regarding `CCCCc1cc(=O)oc2c(CN3CCCC3)c(O)c(Cl)cc12`, the cell count in experiment [1] was 531. In addition, the inhibition was -12.6% (inactive) in experiment [1], 26.1% (inactive) in experiment [3], 20% (inactive) in experiment [7] and 19.7% (inactive) in experiment [8]. In addition, in experiment [2], the inhibition of aggregation was -16.7% (inactive). Moreover, the nuclei count came out at 46.6% in experiment [2] and 89.4% in experiment [3]. Moreover, the fluorescence slope is -0.00586 (active) in experiment [4] and 0.00532 (inactive) in experiment [6]. Moreover, the NADPH fluorescence slope in experiment [5] was 0 (inactive).

`Cc1ccc(-n2c3c(cc(C(=O)O)c2=O)C(=O)CC(C)(C)C3)cc1`: in experiment [1], the cell count was 418. Also, the inhibition in experiment [1] is 2.8% (inactive); in experiment [3], 3.1% (inactive); in experiment [7], 17% (inactive); in experiment [8] it was 24.4% (inactive). Also, the inhibition of aggregation in experiment [2] was 6.9% (inactive). For the same compound, the nuclei count was found to be 109% in experiment [2] and 110% in experiment [3]. Further, the fluorescence slope is -0.377 (inactive) in experiment [4] and 0.00507 (inactive) in experiment [6]. Also, the NADPH fluorescence slope in experiment [5] was 4.6e-05 (inactive).

As for `O=C(CCCCC(=O)NCc1cccs1)NCc1cccs1`, in experiment [1], the cell count is 681. Besides, the inhibition was -12.6% (inactive) in experiment [1], 0.6% (inactive) in experiment [3], -6.61% (inactive) in experiment [7] and 0.312% (inactive) in experiment [8]. For the same compound, in experiment [2], the inhibition of aggregation was -3.7% (inactive). The nuclei count came out at 110% in experiment [2] and 88.9% in experiment [3]. For the same compound, the fluorescence slope in experiment [4] is -0.571 (inactive); in experiment [6], 0.00493 (inactive). Moreover, the NADPH fluorescence slope in experiment [5] is 3.2e-05 (inactive).

As for `O=C(NCc1nnc(SCC(=O)N2CCCCCC2)o1)c1ccco1`, the cell count in experiment [1] came to 595. In addition, the inhibition is -15.7% (inactive) in experiment [1], -52.2% (inactive) in experiment [3], 6.86% (inactive) in experiment [7] and 11% (inactive) in experiment [8]. For the same compound, the inhibition of aggregation in experiment [2] was 12.1% (inactive). Besides, the nuclei count came out at 124% in experiment [2] and 106% in experiment [3]. Besides, the fluorescence slope was -0.516 (inactive) in experiment [4] and 0.00384 (inactive) in experiment [6]. Moreover, the NADPH fluorescence slope in experiment [5] is -2.1e-05 (inactive).

Turning to `CCN(C(=O)Cc1c(C(=O)O)[nH]c2ccccc12)c1cc(OC)ccc1OC`, the cell count in experiment [1] turned out to be 439. Further, the inhibition in experiment [1] is -5.2% (inactive); in experiment [3], -36% (inactive); in experiment [7], 13.8% (inactive); in experiment [8] it was 24.5% (inactive). Besides, the inhibition of aggregation in experiment [2] was -10% (inactive). Moreover, the nuclei count in experiment [2] was 120%; in experiment [3], 143%. For the same compound, the fluorescence slope in experiment [4] was -0.286 (inactive); in experiment [6], 0.00689 (inactive). Moreover, the NADPH fluorescence slope in experiment [5] is -4e-05 (inactive).

Take `S=c1[nH]c2ccc(Cl)cc2[nH]1`: in experiment [1], the cell count turned out to be 457. Moreover, the inhibition was -3.8% (inactive) in experiment [1], -78.7% (inactive) in experiment [3], 21.3% (inactive) in experiment [7] and 33.3% (inactive) in experiment [8]. For the same compound, the inhibition of aggregation in experiment [2] is -4% (inactive). In addition, the nuclei count in experiment [2] is 91.1%; in experiment [3], 110%. Also, the results for the fluorescence slope in experiment [4] and in experiment [6] were -0.449 (inactive) and 0.00564 (inactive), respectively. Also, the NADPH fluorescence slope in experiment [5] was -3.7e-05 (inactive).

The record behind these values is PubChem BioAssay.
